The target of this experiment is Prolyl endopeptidase (Sus scrofa, UniProt P23687). Description: In vitro inhibitory activity against prolyl endopeptidase (PEP). The method in brief: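 Pig kidney PEP, partially purified. Substrate Z-Gly-Pro-p-nitroanilide at 0.26 mM in dioxane with 0.2 M phosphate buffer. Inhibitor is added in DMSO over a range of concentrations, then enzyme (0.05 units/mL). Incubation 20 min at 37 °C, with p-nitroaniline read at 405 nm. IC50 (n = 3-6) is estimated from the inhibitor concentration vs activity curve.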
Sequence of Prolyl endopeptidase (P23687 whole entry): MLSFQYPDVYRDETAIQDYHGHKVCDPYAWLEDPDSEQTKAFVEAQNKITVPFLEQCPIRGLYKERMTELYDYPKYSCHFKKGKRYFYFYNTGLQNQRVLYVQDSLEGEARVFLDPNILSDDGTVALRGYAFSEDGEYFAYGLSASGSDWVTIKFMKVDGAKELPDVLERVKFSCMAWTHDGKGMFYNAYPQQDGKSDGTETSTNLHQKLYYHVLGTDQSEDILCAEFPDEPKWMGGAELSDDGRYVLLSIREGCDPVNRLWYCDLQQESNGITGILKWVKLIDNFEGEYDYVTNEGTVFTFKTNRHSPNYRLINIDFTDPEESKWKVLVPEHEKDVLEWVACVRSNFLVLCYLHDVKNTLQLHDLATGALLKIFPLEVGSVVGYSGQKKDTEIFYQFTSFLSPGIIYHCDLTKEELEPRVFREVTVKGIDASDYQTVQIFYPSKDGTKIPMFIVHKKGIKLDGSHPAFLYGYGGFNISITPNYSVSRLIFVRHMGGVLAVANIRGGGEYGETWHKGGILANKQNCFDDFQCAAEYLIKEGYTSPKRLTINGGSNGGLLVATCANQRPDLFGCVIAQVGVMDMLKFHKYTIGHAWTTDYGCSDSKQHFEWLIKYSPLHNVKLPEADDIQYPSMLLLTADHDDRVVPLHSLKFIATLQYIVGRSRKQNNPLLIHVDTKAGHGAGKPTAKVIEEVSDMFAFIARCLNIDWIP

One may read the IC50 as the concentration that inhibits the measured activity by half.

The compound `O=C(c1nc2ccccc2s1)[C@@H]1CCCN1C(=O)[C@@H]1CCCN1C(=O)CCCc1ccccc1` displayed a half-maximal inhibitory concentration (IC50) of 4 nM. As for `O=C(c1cncs1)[C@@H]1CCCN1C(=O)[C@@H]1CCCN1C(=O)CCCc1ccccc1`, the figure is 1090 nM; as for `O=C(c1ccc[nH]1)[C@@H]1CCCN1C(=O)[C@@H]1CCCN1C(=O)CCCc1ccccc1`, 21300 nM; as for `O=C(c1ncc[nH]1)[C@@H]1CCCN1C(=O)[C@@H]1CCCN1C(=O)CCCc1ccccc1`, 9 nM. The same measure for `O=C(c1cccnc1)[C@@H]1CCCN1C(=O)[C@@H]1CCCN1C(=O)CCCc1ccccc1`: 2290 nM; for `O=C(c1ccccn1)[C@@H]1CCCN1C(=O)[C@@H]1CCCN1C(=O)CCCc1ccccc1`: 6.9 nM.

Consider `O=C(c1cscn1)[C@@H]1CCCN1C(=O)[C@@H]1CCCN1C(=O)CCCc1ccccc1`, for which the IC50 stood at 6.2 nM. The compound `O=C(c1nc2ccccc2s1)[C@@H]1CCCN1C(=O)[C@@H]1CCCN1C(=O)OCc1ccccc1` gave an IC50 of 5 nM. The same measure for `O=C([C@@H]1CCCN1C(=O)CCCc1ccccc1)N1CCCC1C(O)c1nccs1` (some centres not stated): 16100 nM. The same measure for `O=C(c1nc2ccccc2o1)[C@@H]1CCCN1C(=O)[C@@H]1CCCN1C(=O)CCCc1ccccc1`: 5.6 nM. As for `O=C(c1cccs1)[C@@H]1CCCN1C(=O)[C@@H]1CCCN1C(=O)OCc1ccccc1`, the figure is 2020 nM. `O=C(C1=NCCS1)[C@@H]1CCCN1C(=O)[C@@H]1CCCN1C(=O)CCCc1ccccc1`: half-maximal inhibition (IC50) required 3.8 nM.

In turn, `O=C(c1nc2ncccc2o1)[C@@H]1CCCN1C(=O)[C@@H]1CCCN1C(=O)CCCc1ccccc1` registered a concentration for half-maximal inhibition (IC50) of 5.5 nM. `O=C(c1cccs1)[C@@H]1CCCN1C(=O)[C@@H]1CCCN1C(=O)CCCc1ccccc1` returned an IC50 of 1260 nM. This IC50 lies about 230-fold higher than the previous one. As for `O=C(c1cncnc1)[C@@H]1CCCN1C(=O)[C@@H]1CCCN1C(=O)CCCc1ccccc1`, the figure is 61 nM. As for `CCOC(=O)C(=O)C1CCCN1C(=O)[C@@H]1CCCN1C(=O)CCCc1ccccc1` (some centres not stated), the figure is 10.3 nM; as for `O=C(c1nccs1)C1CCCN1C(=O)C1CCCN1C(=O)OCc1ccccc1` (configuration not stated), 8.5 nM.
